The values that follow come from ChEMBL document CHEMBL1124270, “Quinolone antibacterial agents. Synthesis and structure-activity relationships of 8-substituted quinoline-3-carboxylic acids and 1,8-naphthyridine-3-carboxylic acids” (1988).

Values after ≈ are worked out from the molar mass of the structure shown.

What all share (type): functional
Assay [1] deals with Streptococcus pneumoniae. Kind of assay: Minimum inhibitory concentration against Streptococcus pneumoniae SV-1 in vitro.
Assay [2] has as its system Staphylococcus aureus. The experiment in a line: Minimum inhibitory concentration against Staphylococcus aureus H228 in vitro.
The subject of assay [3] is Enterococcus faecalis. The experiment in a line: Minimum inhibitory concentration against Streptococcus faecalis MGH-2 in vitro.
The subject of assay [4] is Mus musculus. The experiment in a line: In vivo potency against Escherichia coli vogel using mouse protection assay when given perorally. To be noted: po, read-out: PD50.
Assay [5] deals with Staphylococcus aureus. The experiment in a line: Minimum inhibitory concentration against Staphylococcus aureus UC-76 in vitro.
The subject of assay [6] is Escherichia coli. The experiment in a line: Minimum concentration needed to produce linear DNA at an intensity relative to oxolinic at 10 ug/mL in Escherichia coli H560 in vitro. Put shortly: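 DNA gyrase cleavage test, run as previously described: end point is the lowest drug level (µg/mL) that yields linear DNA at a band intensity matching oxolinic acid at 10 µg/mL. Values come from duplicate or triplicate experiments and are stated as accurate to ±50%.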

Assay [7] concerns Escherichia coli. Kind of assay: Minimum inhibitory concentration against Escherichia coli H560 in vitro.
For assay [8], the system named is Enterobacter cloacae. The experiment in a line: Minimum inhibitory concentration against Enterobacter cloacae HA 2646 in vitro.
Assay [9] concerns Providencia rettgeri. The experiment in a line: Minimum inhibitory concentration against Providencia rettgeri H1771 in vitro.
Assay [10] relates to Klebsiella pneumoniae. Kind of assay: Minimum inhibitory concentration against Klebsiella pneumoniae MGH-2 in vitro.
The test system of assay [11] is Mus musculus. The experiment in a line: In vivo potency against Escherichia coli vogel using mouse protection assay when given subcutaneously. To be noted: sc, read-out: PD50.
The subject of assay [12] is Streptococcus pyogenes. The experiment in a line: Minimum inhibitory concentration against Streptococcus pyogenes C203 in vitro.
For assay [13], the system named is Pseudomonas aeruginosa. The experiment in a line: Minimum inhibitory concentration against Pseudomonas aeruginosa UI-18 in vitro.
Assay [14] has as its system Escherichia coli. Kind of assay: Minimum inhibitory concentration against Escherichia coli vogel in vitro.
The subject of assay [15] is Staphylococcus aureus. Kind of assay: In vivo potency against Staphylococcus aureus using mouse protection assay following p.o. administration. The note with it: po, read-out: PD50.
Assay [16] relates to Staphylococcus aureus. The experiment in a line: In vivo potency against Staphylococcus aureus using mouse protection assay following s.c. administration. To be noted: sc, read-out: PD50.

As to `CCNCC1CCN(c2c(F)cc3c(=O)c(C(=O)O)cn4c3c2OCC4C)C1` (stereo not given), the MIC in assay [1] turned out to be 0.05 µg/mL (≈ 0.128 µM); in assay [2], 0.2 µg/mL (≈ 0.514 µM); in assay [3], 0.1 µg/mL (≈ 0.257 µM); in assay [5], 0.025 µg/mL (≈ 0.0642 µM); in assay [7] it was 0.05 µg/mL (≈ 0.128 µM); in [8], 0.2 µg/mL (≈ 0.514 µM). Moreover, the MIC was 0.8 µg/mL (≈ 2.05 µM) in [9]; 0.4 µg/mL (≈ 1.03 µM) in [10]; 0.05 µg/mL (≈ 0.128 µM) in assay [12]; 0.8 µg/mL (≈ 2.05 µM) in assay [13]; 0.1 µg/mL (≈ 0.257 µM) in [14]. Moreover, the ED50 in [4] is over 100 mg/kg; in [11] it was 11 mg/kg. The DNA cleavage conc (gyrase) in assay [6] turned out to be 0.5 µg/mL.

`O=C(O)c1cn(C2CC2)c2c(Cl)c(N3CCNCC3)c(F)cc2c1=O`: the MIC is 0.1 µg/mL (≈ 0.273 µM) in assay [1]; 0.1 µg/mL (≈ 0.273 µM) in assay [2]; 0.4 µg/mL (≈ 1.09 µM) in [3]; 0.05 µg/mL (≈ 0.137 µM) in assay [5]; 0.025 µg/mL (≈ 0.0683 µM) in assay [7]; 0.025 µg/mL (≈ 0.0683 µM) in assay [8]. Further, the minimum inhibitory concentration (MIC) in [9] turned out to be 0.1 µg/mL (≈ 0.273 µM); in assay [10], 0.05 µg/mL (≈ 0.137 µM); in assay [12], 0.2 µg/mL (≈ 0.547 µM); in assay [13], 0.4 µg/mL (≈ 1.09 µM); in [14], 0.025 µg/mL (≈ 0.0683 µM). The figures for the ED50 in assay [4] and in [11] were 0.8 mg/kg and 0.4 mg/kg, respectively. Moreover, the DNA cleavage conc (gyrase) in assay [6] is 0.5 µg/mL.

Regarding `CC(C)NCC1CCN(c2nc3c(cc2F)c(=O)c(C(=O)O)cn3C2CC2)C1` (stereo not given), the MIC in assay [1] came out at 0.2 µg/mL (≈ 0.515 µM); in assay [2], 0.2 µg/mL (≈ 0.515 µM); in assay [3], 0.2 µg/mL (≈ 0.515 µM); in assay [5], 0.1 µg/mL (≈ 0.257 µM); in [7], 0.1 µg/mL (≈ 0.257 µM); in [8], 0.2 µg/mL (≈ 0.515 µM). The minimal inhibitory concentration (MIC) in [9] stood at 1.6 µg/mL (≈ 4.12 µM); in assay [10] it was 0.4 µg/mL (≈ 1.03 µM); in assay [12], 0.2 µg/mL (≈ 0.515 µM); in [13], 0.8 µg/mL (≈ 2.06 µM); in assay [14], 0.2 µg/mL (≈ 0.515 µM). Also, the ED50 in assay [4] turned out to be 8 mg/kg; in assay [11], 2 mg/kg; in [15], 35 mg/kg; in assay [16] it was 16 mg/kg. Also, the DNA cleavage conc (gyrase) in [6] is 2.5 µg/mL.

Regarding `CC1COc2c(N3CCC(N)C3)c(F)cc3c(=O)c(C(=O)O)cn1c23.Cl` (stereo not given), the MIC in assay [1] stood at 0.8 µg/mL; in assay [2], 1.6 µg/mL; in [3], 1.6 µg/mL; in assay [5] it was 0.1 µg/mL; in [7] it was 0.2 µg/mL; in [8], 0.4 µg/mL. The MIC was found to be 0.8 µg/mL in [9]; 0.4 µg/mL in [10]; 0.2 µg/mL in assay [12]; 0.4 µg/mL in [13]; 0.4 µg/mL in [14]. The results for the ED50 in assay [4] and in assay [11] were 25 mg/kg and 2 mg/kg, respectively. In [6], this molecule returned a DNA cleavage conc (gyrase) of 0.75 µg/mL.

As for `CN(C)CC1CCN(c2c(F)cc3c(=O)c(C(=O)O)cn(C4CC4)c3c2N)C1.Cl` (stereo not given), the MIC in assay [1] was determined as 0.4 µg/mL; in assay [2], 0.2 µg/mL; in assay [3], 0.4 µg/mL; in assay [5], 0.1 µg/mL; in assay [7], 0.4 µg/mL; in assay [8], 0.2 µg/mL. Further, the MIC stood at 0.8 µg/mL in [9]; 0.8 µg/mL in assay [10]; 0.4 µg/mL in assay [12]; 3.1 µg/mL in [13]; 0.4 µg/mL in [14]. Moreover, the ED50 in assay [4] is 9 mg/kg; in assay [11] it was 4 mg/kg; in [15], 100 mg/kg; in assay [16], 81 mg/kg. The same molecule showed a DNA cleavage conc (gyrase) in [6] of 5 µg/mL.

For the molecule `O=C(O)c1cn(C2CC2)c2nc(N3CCNCC3)c(F)cc2c1=O`, the MIC in [1] was found to be 1.6 µg/mL (≈ 4.81 µM); in assay [2] it was 1.6 µg/mL (≈ 4.81 µM); in [3] it was 1.6 µg/mL (≈ 4.81 µM); in assay [5] it was 0.4 µg/mL (≈ 1.2 µM); in [7], 0.05 µg/mL (≈ 0.15 µM); in [8], 0.1 µg/mL (≈ 0.301 µM). The minimum inhibitory concentration (MIC) in [9] is 0.2 µg/mL (≈ 0.602 µM); in assay [10], 0.1 µg/mL (≈ 0.301 µM); in [12] it was 1.6 µg/mL (≈ 4.81 µM); in [13], 0.2 µg/mL (≈ 0.602 µM); in [14], 0.05 µg/mL (≈ 0.15 µM). Also, the ED50 is 0.7 mg/kg in assay [4], 0.4 mg/kg in assay [11], 14 mg/kg in assay [15] and 6 mg/kg in assay [16]. Moreover, in assay [6], the DNA cleavage conc (gyrase) was 1 µg/mL.

What is called MIC is the lowest concentration found to suppress growth. Low readings indicate inhibition by little substance, high ones a need for much substance.
